One molecule from ChEMBL document CHEMBL1156979, “The impact of polyether chain length on the iron clearing efficiency and physiochemical properties of desferrithiocin analogues” (J Med Chem, 2010) can be followed below.

The logD is lipophilicity at a set pH, counting ionised and neutral species.

Activity calls are given as the source filed them. The rule behind the calls is not given here.

In series [1] the test system is Rattus norvegicus. Nature of the series: Toxicity in Sprague-Dawley rat assessed as histopathological examination at 192 umol/kg, po qd for 10 days. It counts as organism-based. The settings on record: in vivo, 240 h. In outline:
(§1)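 Male Sprague-Dawley rats (300–350 g), fasted overnight, were dosed orally once daily for 10 d. Dosing was 384 μmol/kg/d (capsules or by gavage as monosodium salt) or 192 μmol/kg/d (capsules). Age-matched untreated controls. Rats were euthanized 24 h after the last dose (day 11), and extensive tissues were examined histopathologically.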

Series [2] relates to Rattus norvegicus. Nature of the series: Iron-clearing efficiency in non-iron-overloaded and bile duct-cannulated Sprague-Dawley rat assessed as reduction of renal iron content at 192 umol/kg, po qd for 10 days relative to control. It counts as functional. The arrangement: scale not given: the % may be the effect or the level left. In short, it runs like this: (§2)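 Male Sprague-Dawley rats (300–350 g) were fasted overnight and dosed orally once daily for 10 d. Dosing was 384 μmol/kg/d in gelatin capsules (n = 5) or by gavage as monosodium salt (n = 10), or 192 (n = 6) or 384 μmol/kg/d (n = 5) in capsules. Rats were fed ~3 h post-dose. Age-matched untreated controls (n = 12). Kidney, liver, heart and pancreas were taken on day 11, wet-ashed (120 °C, then H2O2), and iron was measured by flame absorption spectroscopy.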

The test system of series [3] is Sapajus apella. Nature of the series: Iron-clearing efficiency in iron-overloaded Cebus apella at 75 umol/kg, po measured daily once for 2 days by flame absorption spectroscopy relative to control. It counts as functional. In short, it runs like this: (§3)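 Iron-overloaded Cebus apella (3.5–4 kg; iv iron dextran to about 500 mg Fe/kg, ≥60 days before use) dosed orally at 75 μmol/kg, by gavage as monosodium salt (1 equiv NaOH in distilled water) or in capsules. Feces and urine collected every 24 h from 4 days pre-drug to 5 days post-drug; iron by flame absorption spectroscopy. ICE = 2-day post-drug iron minus 4-day baseline average, divided by theoretical output (2:1 ligand:iron); percent. Performance ratio = mean primate ICE/rodent ICE.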

In series [4] the test system is Sapajus apella. Nature of the series: Iron-clearing efficiency in iron-overloaded Cebus apella assessed as feces iron excretion at 75 umol/kg, po measured daily once for 5 days by lame absorption spectroscopy relative to control. Format: functional.
Series [5] concerns Rattus norvegicus. The series can be described thus: Iron-clearing efficiency in non-iron-overloaded and bile duct-cannulated Sprague-Dawley rat assessed as reduction of liver iron content at 384 umol/kg, po qd for 10 days relative to control. The arrangement: scale not given: the % may be the effect or the level left. It counts as functional. In outline: as §2
Series [6] deals with Rattus norvegicus. Nature of the series: Toxicity in Sprague-Dawley rat assessed as mild to moderate vacuolar degeneration of proximal tubular epithelial cells at 384 umol/kg, po qd for 10 days. It counts as organism-based, Epithelial cell. To be noted: in vivo, 240 h. In short, it runs like this:
as §1

Series [7] concerns Rattus norvegicus. The series can be described thus: Renal toxicity in Sprague-Dawley rat at 384 umol/kg, po qd for 10 days. Format: organism-based. To be noted: in vivo, 240 h. In outline: as §1
The test system of series [8] is Rattus norvegicus. The series can be described thus: Iron-clearing efficiency in non-iron-overloaded and bile duct-cannulated Sprague-Dawley rat assessed as reduction of cardiac iron content at 384 umol/kg, po qd for 10 days relative to control. The settings on record: Heart. It counts as functional, organism-based. In short, it runs like this: as §2
Series [9] relates to Rattus norvegicus. The series can be described thus: Iron-clearing efficiency in non-iron-overloaded and bile duct-cannulated Sprague-Dawley rat assessed as reduction of renal iron content at 384 umol/kg, po qd for 10 days relative to control. Format: functional. The arrangement: scale not given: the % may be the effect or the level left. In outline:
as §2

The test system of series [10] is Rattus norvegicus. The series can be described thus: Iron-clearing efficiency in non-iron-overloaded and bile duct-cannulated Sprague-Dawley rat assessed as bile iron excretion at 300 umol/kg, po up to 48 hrs. Format: functional, organism-based. In short, it runs like this:
(§4)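 Non-iron-overloaded male Sprague-Dawley rats (400–450 g), bile duct-cannulated, given a single oral dose of 300 μmol/kg, either by gavage as monosodium salt or in capsules. Bile was collected at 3 h intervals for up to 48 h and urine every 24 h. Iron was measured by flame absorption spectroscopy. ICE = 24-h iron excretion of treated rats minus controls, divided by theoretical output (2:1 ligand:iron); percent. Mean ± SEM; one-tailed t-test.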

For series [11], the system named is Rattus norvegicus. Nature of the series: Iron-clearing efficiency in non-iron-overloaded and bile duct-cannulated Sprague-Dawley rat assessed as urine iron excretion at 300 umol/kg, po after 48 hrs relative to control. It counts as functional.
Series [12] is described as follows: Ratio of iron-clearing efficiency in iron-overloaded Cebus apella at 75 umol/kg, po to iron-clearing efficiency in non-iron-overloaded and bile duct-cannulated Sprague-Dawley rat at 300 umol/kg, po after 48 hrs. It counts as functional, organism-based. In outline: as §3
Series [13] is described as follows: Octanol-water partition coefficient, log P in Tris buffer at pH 7.4 by shake flask method. Format: physicochemical. In short, it runs like this: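 Octanol/water partition was measured at pH 7.4 (Tris buffer) by the shake-flask direct method. The fraction of drug in octanol is expressed as log P_app.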
Series [14] concerns Rattus norvegicus. The series can be described thus: Iron-clearing efficiency in non-iron-overloaded and bile duct-cannulated Sprague-Dawley rat assessed as reduction of pancreatic iron content at 384 umol/kg, po qd for 10 days relative to control. It counts as functional, organism-based. In short, it runs like this: as §2
For series [15], the system named is Rattus norvegicus. The series can be described thus: Iron-clearing efficiency in non-iron-overloaded and bile duct-cannulated Sprague-Dawley rat assessed as reduction of cardiac iron content at 192 umol/kg, po qd for 10 days relative to control. The settings on record: Heart. Format: functional, organism-based. In outline: as §2
Series [16] relates to Rattus norvegicus. The series can be described thus: Iron-clearing efficiency in non-iron-overloaded and bile duct-cannulated Sprague-Dawley rat assessed as reduction of liver iron content at 192 umol/kg, po qd for 10 days relative to control. Format: functional. The arrangement: scale not given: the % may be the effect or the level left. In short, it runs like this: as §2

Series [17] has as its system Rattus norvegicus. The series can be described thus: Iron-clearing efficiency in non-iron-overloaded and bile duct-cannulated Sprague-Dawley rat at 300 umol/kg, po after 48 hrs relative to control. Format: functional. In short, it runs like this:
as §4

Series [18] deals with Sapajus apella. Nature of the series: Iron-clearing efficiency in iron-overloaded Cebus apella assessed as urine iron excretion at 75 umol/kg, po measured daily once for 5 days by lame absorption spectroscopy relative to control. Format: functional.
Series [19] deals with Rattus norvegicus. Nature of the series: Iron-clearing efficiency in non-iron-overloaded and bile duct-cannulated Sprague-Dawley rat assessed as time required to maximum bile iron excretion at 300 umol/kg, po after 12 to 15 hrs. Format: functional, organism-based. In short, it runs like this: as §4
Series [20] relates to Rattus norvegicus. Nature of the series: Iron-clearing efficiency in non-iron-overloaded and bile duct-cannulated Sprague-Dawley rat assessed as reduction of pancreatic iron content at 192 umol/kg, po qd for 10 days relative to control. Format: functional, organism-based. In outline:
as §2

In the case of `CCOC(=O)[C@@]1(C)CSC(c2ccc(OCCOCCOC)cc2O)=N1`, the Activity result is given as “Non-toxic” in series [1]; 12.6% in series [2]; 8.8% in series [3]; 98% in series [4]; 59.1% in series [5]; “Toxic” in [6]. The Activity result in [7] is given as “Toxic”; in series [9] it was 32.1%; in [11], 1%; in [16] it was 27%; in series [17] it was 25.9%; in [18] it was 2%. Further, the result in series [8], in series [14], in [15], in series [19] and in [20] was inactive. For the same molecule, the outcome in [10] was Active. Besides, the Ratio in series [12] was 0.3. The molecule further had a logD in series [13] of 3.
